Laboratory results as given in ChEMBL document CHEMBL3286281, “Amino derivatives of glycyrrhetinic acid as potential inhibitors of cholinesterases” (Bioorg Med Chem, 2014).

What was measured:
[1] = target: Cholinesterase (Equus caballus, UniProt P81908); experiment: Inhibition of equine serum BChE using butyrylthiocholine iodide as substrate after 20 mins measured for 1 min interval for 30 mins by Ellman's method
[2] = target: Acetylcholinesterase (Electrophorus electricus, UniProt O42275); experiment: Inhibition of Electrophorus electricus AChE using acetylthiocholine iodide as substrate after 20 mins measured for 1 min interval for 30 mins by Ellman's method
Sequence of Acetylcholinesterase (O42275 whole entry): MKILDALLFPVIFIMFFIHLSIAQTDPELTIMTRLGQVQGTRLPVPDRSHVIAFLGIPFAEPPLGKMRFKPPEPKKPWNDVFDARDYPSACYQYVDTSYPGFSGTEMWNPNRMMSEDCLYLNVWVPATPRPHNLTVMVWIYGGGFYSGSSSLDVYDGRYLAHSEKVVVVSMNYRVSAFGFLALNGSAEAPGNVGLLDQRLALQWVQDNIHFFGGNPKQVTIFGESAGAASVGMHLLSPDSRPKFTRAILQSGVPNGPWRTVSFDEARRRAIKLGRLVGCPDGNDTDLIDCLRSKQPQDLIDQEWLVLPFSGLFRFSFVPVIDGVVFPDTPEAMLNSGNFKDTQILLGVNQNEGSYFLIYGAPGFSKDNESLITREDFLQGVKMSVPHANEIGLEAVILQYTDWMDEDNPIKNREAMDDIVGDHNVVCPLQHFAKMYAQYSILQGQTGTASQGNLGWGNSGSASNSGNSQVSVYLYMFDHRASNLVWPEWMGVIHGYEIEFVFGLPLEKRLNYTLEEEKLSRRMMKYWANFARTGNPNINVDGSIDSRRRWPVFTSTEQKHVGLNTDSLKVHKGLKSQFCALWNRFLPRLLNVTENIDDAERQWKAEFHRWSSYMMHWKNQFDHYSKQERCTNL

[3] = Selectivity ratio of Ki for Electrophorus electricus AChE to Ki for equine serum BChE
Procedure, shortened: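 Ki from Ellman kinetics at pH 8.0 and 30 °C after 20 min enzyme–inhibitor–DTNB preincubation. Inhibitor at several concentrations plus a water blank; ATChI or BTChI at 0.9375, 0.625, 0.325 and 0.1875 mM. A415 read every 1 min for 30 min, in triplicate. Ki from Lineweaver-Burk, Dixon and Cornish-Bowden plots; F = Ki(AChE)/Ki(BChE).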

Sequence of Cholinesterase (P81908 whole entry): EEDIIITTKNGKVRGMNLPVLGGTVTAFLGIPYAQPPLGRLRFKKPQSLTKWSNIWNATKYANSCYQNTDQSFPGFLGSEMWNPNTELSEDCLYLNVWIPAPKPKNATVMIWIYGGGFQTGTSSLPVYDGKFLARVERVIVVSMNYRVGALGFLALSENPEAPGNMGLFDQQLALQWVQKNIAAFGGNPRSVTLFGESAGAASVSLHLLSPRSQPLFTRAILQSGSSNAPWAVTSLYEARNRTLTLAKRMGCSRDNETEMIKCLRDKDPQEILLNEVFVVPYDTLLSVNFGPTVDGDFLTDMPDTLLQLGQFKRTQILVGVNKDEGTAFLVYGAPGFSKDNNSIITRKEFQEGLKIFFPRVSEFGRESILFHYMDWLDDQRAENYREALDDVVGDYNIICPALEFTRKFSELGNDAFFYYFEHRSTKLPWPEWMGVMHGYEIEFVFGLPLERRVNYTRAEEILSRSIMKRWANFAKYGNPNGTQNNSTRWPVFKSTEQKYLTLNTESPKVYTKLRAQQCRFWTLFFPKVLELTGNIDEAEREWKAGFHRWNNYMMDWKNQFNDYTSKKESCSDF

## CC1(C)[C@@H](O)CC[C@]2(C)[C@H]3C(=O)C=C4[C@@H]5C[C@@](C)(C(=O)O/C(=N\C6CCCCC6)NC6CCCCC6)CC[C@]5(C)CC[C@@]4(C)[C@]3(C)CC[C@@H]12
[1]
  Ki: > 10 µM
[2]
  Ki: > 10 µM

## COC(=O)[C@@]1(C)CC[C@]2(C)CC[C@]3(C)C(=CC(=O)[C@@H]4[C@@]5(C)CC[C@H](OC(=O)[C@H](C)N)C(C)(C)[C@@H]5CC[C@]43C)[C@@H]2C1 [listing 1 of 2 here]
[3]
  Ratio Ki: < 0.21

## CC1(C)[C@@H](O)CC[C@]2(C)[C@H]3C(=O)C=C4[C@@H]5C[C@@](C)(C(=O)NCCCCN)CC[C@]5(C)CC[C@@]4(C)[C@]3(C)CC[C@@H]12
[1]
  Ki: 74.3 µM
[3]
  Ratio Ki: 0.56
[2]
  Ki: 41.8 µM

## COC(=O)[C@@]1(C)CC[C@]2(C)CC[C@]3(C)C(=CC(=O)[C@@H]4[C@@]5(C)CC[C@H](OC(=O)[C@@H]6CCCN6)C(C)(C)[C@@H]5CC[C@]43C)[C@@H]2C1
[1]
  Ki: > 100 µM
[3]
  Ratio Ki: < 0.24
[2]
  Ki: 23.5 µM

## CC1(C)[C@@H](OC(=O)CN)CC[C@]2(C)[C@H]3C(=O)C=C4[C@@H]5C[C@@](C)(C(=O)O)CC[C@]5(C)CC[C@@]4(C)[C@]3(C)CC[C@@H]12
[1]
  Ki: > 100 µM
[2]
  Ki: > 100 µM

## COC(=O)[C@@]1(C)CC[C@]2(C)CC[C@]3(C)C(=CC(=O)[C@@H]4[C@@]5(C)CC[C@H](OC(=O)[C@H](C)N)C(C)(C)[C@@H]5CC[C@]43C)[C@@H]2C1 [listing 2 of 2 here]
[1]
  Ki: > 100 µM
[2]
  Ki: 20.8 µM

## COC(=O)[C@@]1(C)CC[C@]2(C)CC[C@]3(C)C(=CC(=O)[C@@H]4[C@@]5(C)CC[C@H](OC(=O)[C@@H](N)CC(=O)O)C(C)(C)[C@@H]5CC[C@]43C)[C@@H]2C1
[1]
  Ki: > 100 µM
[3]
  Ratio Ki: < 0.16
[2]
  Ki: 16.2 µM

## COC(=O)[C@@]1(C)CC[C@]2(C)CC[C@]3(C)C(=CC(=O)[C@@H]4[C@@]5(C)CC[C@H](OC(=O)[C@@H](N)CCC(=O)O)C(C)(C)[C@@H]5CC[C@]43C)[C@@H]2C1
[1]
  Ki: > 100 µM
[3]
  Ratio Ki: < 0.19
[2]
  Ki: 18.9 µM

## C[C@H](N)C(=O)O[C@H]1CC[C@]2(C)[C@H]3C(=O)C=C4[C@@H]5C[C@@](C)(C(=O)O)CC[C@]5(C)CC[C@@]4(C)[C@]3(C)CC[C@H]2C1(C)C
[1]
  Ki: > 100 µM
[3]
  Ratio Ki: < 0.24
[2]
  Ki: 24 µM

## COC(=O)[C@@]1(C)CC[C@]2(C)CC[C@]3(C)C(=CC(=O)[C@@H]4[C@@]5(C)CC[C@H](OC(=O)[C@@H](N)CSCc6ccccc6)C(C)(C)[C@@H]5CC[C@]43C)[C@@H]2C1
[1]
  Ki: > 100 µM
[3]
  Ratio Ki: < 0.41
[2]
  Ki: 40.6 µM

## CC1(C)[C@@H](O)CC[C@]2(C)[C@H]3C(=O)C=C4[C@@H]5C[C@@](C)(C(=O)NCCN)CC[C@]5(C)CC[C@@]4(C)[C@]3(C)CC[C@@H]12
[1]
  Ki: > 100 µM
[2]
  Ki: > 100 µM

## CNCC(=O)O[C@H]1CC[C@]2(C)[C@H]3C(=O)C=C4[C@@H]5C[C@@](C)(C(=O)OC)CC[C@]5(C)CC[C@@]4(C)[C@]3(C)CC[C@H]2C1(C)C
[1]
  Ki: > 100 µM
[3]
  Ratio Ki: < 0.21
[2]
  Ki: 20.4 µM

## CC1(C)[C@@H](O)CC[C@]2(C)[C@H]3C(=O)C=C4[C@@H]5C[C@@](C)(C(=O)O)CC[C@]5(C)CC[C@@]4(C)[C@]3(C)CC[C@@H]12 [ENOXOLONE]
[1]
  Ki: > 100 µM
[2]
  Ki: > 100 µM

## CC(C)(C)OC(=O)NCCCNC(=O)[C@@]1(C)CC[C@]2(C)CC[C@]3(C)C(=CC(=O)[C@@H]4[C@@]5(C)CC[C@H](O)C(C)(C)[C@@H]5CC[C@]43C)[C@@H]2C1
[1]
  Ki: > 10 µM
[2]
  Ki: > 10 µM

## CCOC(=O)[C@@]1(C)CC[C@]2(C)CC[C@]3(C)C(=CC(=O)[C@@H]4[C@@]5(C)CC[C@H](OC(=O)[C@H](Cc6ccccc6)NC(=O)OC(C)(C)C)C(C)(C)[C@@H]5CC[C@]43C)[C@@H]2C1
[1]
  Ki: > 2 µM
[2]
  Ki: > 2 µM

## CC1(C)[C@@H](O)CC[C@]2(C)[C@H]3C(=O)C=C4[C@@H]5C[C@@](C)(C(=O)NCCCCCN)CC[C@]5(C)CC[C@@]4(C)[C@]3(C)CC[C@@H]12
[1]
  Ki: > 100 µM
[2]
  Ki: > 100 µM
